Only some compounds are listed: those with a hit (about 1.5% of all), similar ones and a draw of the others.
VLA-4 inh: inhibition in a human VLA-4 binding assay; P13612; VLA-4 expressing cells, ligand binding flow cytometry; inhibition, % (about 7 µM as worked out from the volumes in the protocol); 0.2% of 330,000 active; AID 2557; in the data active = inhibition above about 50%
CHT PAM: allosteric activators of human choline transporter CHT; AID 488977; Q9GZV3; B-score at 10 µM; CHT-expressing cells, membrane potential dye, choline EC20; hits give high values; LV-AA mutant CHT in HEK293 cells; 0.49% of 310,000 active;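 active = initial fluorescence not abnormally high and integrated response B-score, plate-corrected, over 3 SD above library mean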
Target sequence (Q9GZV3 whole entry, looked up): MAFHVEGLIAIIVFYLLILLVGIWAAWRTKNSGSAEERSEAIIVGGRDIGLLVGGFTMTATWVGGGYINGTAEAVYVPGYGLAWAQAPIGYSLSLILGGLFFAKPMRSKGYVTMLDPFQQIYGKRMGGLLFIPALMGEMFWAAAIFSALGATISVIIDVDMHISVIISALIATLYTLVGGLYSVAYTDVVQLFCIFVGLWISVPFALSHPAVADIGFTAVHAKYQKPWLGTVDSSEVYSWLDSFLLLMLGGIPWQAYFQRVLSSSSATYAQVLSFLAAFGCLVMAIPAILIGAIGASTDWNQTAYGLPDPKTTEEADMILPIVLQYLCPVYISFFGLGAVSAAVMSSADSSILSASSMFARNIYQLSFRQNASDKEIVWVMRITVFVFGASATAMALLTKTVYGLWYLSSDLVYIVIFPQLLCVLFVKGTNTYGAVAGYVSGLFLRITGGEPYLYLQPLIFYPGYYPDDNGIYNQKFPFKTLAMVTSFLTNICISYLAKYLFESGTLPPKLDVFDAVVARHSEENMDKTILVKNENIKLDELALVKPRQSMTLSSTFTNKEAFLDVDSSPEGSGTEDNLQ
CHT block: inhibitors of human choline transporter CHT | Q9GZV3 | CHT-expressing cells, membrane potential dye, choline response; hits give low values | B-score at 10 µM | 0.86% of 310,000 active | AID 488975;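 active = B-score over 3 SD under the library average, and starting fluorescence ratio not unusually high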;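 also: choline stimulus applied at its EC90 after an EC20 pre-addition; B-score computed on integrated fluorescence ratio after choline addition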
T cell HTS: T cell immune modulators affecting CD8 T cell-vesicle binding | AID 2052 | 2C CD8+ T cell-vesicle binding, flow cytometry; hits give low values | 0.068% of 330,000 active | response (vesicle binding), % at 7 µM;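 active = response, share of CD8 T cells binding vesicles, and their 90th percentile fluorescence all below set limits, cut at about 80% in these data, passing the limit was not always enough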;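 also: values below 100% mean blocked vesicle binding to the CD8+ T cells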
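Test system: purified 2C TCR transgenic mouse naive CD8+ T cells. Probe or stimulus: QL9-peptide-loaded Drosophila micro-vesicles bearing Ld, ICAM-1 and B7-1. Incubation: binding step 1.5 h, 37 °C, antibody labelling 20 min, ice. Measured by: flow cytometry of vesicle-bound cells.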
CHT block conf: confirmation of human choline transporter CHT inhibitors | 70% of 2,400 active | CHT activity remaining % of control (hits give low values), % at 10 µM | shares compounds with CHT block | AID 493221 | CHT-expressing cells, choline membrane potential dye; LV-to-AA substituted CHT, HEK293 cells;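 active = choline transporter activity left, mean of duplicates at 10 µM, below buffer-only control mean minus 3 SD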;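 also: depolarization triggered by choline at its EC90 following an EC20 pre-addition; 0% = hemicholinium-3 full block and 100% = buffer-only control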
HEK293 CHT ctr: CHT inhibitor counter-screen hit in parental HEK293 cells. membrane potential ratio readout (active if shifted either direction beyond buffer ±3SD; no single direction) at 10 µM. 4% of 2,400 active. shares compounds with CHT block. AID 493222. membrane potential dye, choline response; active = decrease or increase beyond buffer ±3SD;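 also: parental cells lack the transporter so any hit is non-specific; ratio is peak minus trough fluorescence over baseline after EC90 choline challenge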
The depositor's hits bear a star; i = inactive; nt = no result shown.

SMILES	VLA-4 inh	CHT PAM	CHT block	T cell HTS	CHT block conf	HEK293 CHT ctr
O=C(COC(=O)CSc1ccc(F)cc1)NC1CCCCCC1	0	nt	nt	219	nt	nt
COc1cc(C)c(Br)cc1S(=O)(=O)N1CCCC1	7	i	-5.1*	410	i	i
COc1cccc(C2/C(=C(\O)c3ccc4c(c3)OCCO4)C(=O)C(=O)N2c2nnc(C)s2)c1 (centres undefined)	-2	i	-5.7*	357	i	i
COc1ccc(C2=NOC(C(=O)Nc3cccnc3)C2)cc1 (centres undefined)	2	i	i	460	nt	nt
Cc1nn(-c2ccccc2)c(N2CCCC2)c1/C=N/Nc1ccc(S(N)(=O)=O)cc1[N+](=O)[O-]	-1	i	-5*	486	i	i
NS(=O)(=O)c1ccc(CCNC(=S)NC(=O)c2ccccc2Br)cc1	6	nt	nt	914	nt	nt
CCCCNC(=S)Nc1ccc([N+](=O)[O-])cc1	6	i	-9.2*	362	35%*	i
CCc1ccc(C(C)NC(=S)NC2CCCCC2)cc1 (centres undefined)	1	i	-8.1*	413	49%*	i
Nc1cc(-c2ccccc2)nn1Cc1ccccc1	11	i	i	274	nt	nt
O=C(C[n+]1cn(C(F)F)c2ccccc21)c1ccc(Br)cc1	14	i	i	304	nt	nt
Oc1c(Cl)cc(Cl)cc1C=Nc1ccc(Br)cc1	3	i	-6.5*	283	51%*	i
CCn1nc([N+](=O)[O-])c(C(C#N)c2nc3ccccc3n2C)c(Cl)c1=O (centres undefined)	10	i	i	301	nt	nt
Cc1noc(NC(=O)c2c(-c3c(Cl)cccc3Cl)noc2C)c1[N+](=O)[O-]	0	i	-6.1*	354	48%*	i
Cc1ccc(OCC(=O)Nc2cccc(-c3nnc(-c4ccccc4)o3)c2)cc1	14	i	i	507	nt	nt
Cc1ccc2c(c1)c1c3n2CCN=C3CCC1	-7	i	i	203	nt	nt
Cc1ccc(C)c(NC(=O)c2cccc(Oc3ccc([N+](=O)[O-])cc3Cl)c2)c1	2	i	-7.2*	182	49%*	i
Cn1c(=O)c2c(nc(SCCN3CCOCC3)n2Cc2ccc(F)cc2)n(C)c1=O	5	i	i	304	nt	nt
COc1ccc(NC(=O)Cn2nnc(C(=O)NCCc3ccc(OC)c(OC)c3)c2N)c(OC)c1	11	i	i	240	nt	nt
COc1ccc(CNC(=O)COc2cc3c(c4oc(=O)cc(C)c24)CCC(C)(C)O3)cc1	9	i	i	179	nt	nt
N#CC12CCCCC1CC1CCCCC1(C#N)N2CCO (centres undefined)	17	i	-5.7*	158	i	i
O=C(C1CCCN(c2ncnc3c2nc2n3CCCCC2)C1)N1CCN(c2cccc(Cl)c2)CC1 (centres undefined)	16	i	-10*	479	47%*	i
Cc1cccc(NC(=O)NCc2ccc3c(c2)OCO3)c1C	9	i	-5.2*	251	i	i
CC1=NC(C)(C)Cc2ccccc21	5	i	-10*	361	20%*	i
O=C(CCc1ccccc1)NNC(=S)NC(=O)c1ccc(Cl)cc1	12	i	-5.7*	450	70%*	i
Cc1nc(NCCN2CCOCC2)c2oc3ccccc3c2n1	2	i	i	423	nt	nt
O=C(COC(=O)C1CC1)NC(=O)c1ccccc1	15	nt	nt	293	nt	nt
Cc1ccccc1C(=O)NNC(=S)NC(=O)c1ccc(Cl)cc1Cl	5	i	-9.3*	368	45%*	i
